Measurements: ChEMBL document CHEMBL1143775, “Convenient one pot synthesis of some novel derivatives of thiazolo[2,3-b]dihydropyrimidinone possessing 4-methylthiophenyl moiety and evaluation of their antibacterial and antifungal activities” (2007)
Converted amounts (≈) assume the structure as drawn.

Experiments:
Type in all cases: functional
Escherichia coli [1] = experiment: Antibacterial activity against Escherichia coli ATCC 25922
Method in brief: (§1)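 Compound-loaded discs were placed on nutrient agar inoculated separately with fresh bacterial strains. Plates were incubated at 37 °C for 24 h with separate solvent and growth controls. Zone of inhibition and MIC were measured. Ciprofloxacin was the reference drug.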

Staphylococcus aureus [2] = experiment: Antibacterial activity against Staphylococcus aureus ATCC 25923; method in brief: as §1
Aspergillus fumigatus [3] = experiment: Antifungal activity against Aspergillus fumigatus NCIM 902 at 10 ug/ml; conditions: read-out: IZ
Method in brief: (§2)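 Serial dilution method on Sabouraud agar (peptone, D-glucose, agar; pH 5.7) seeded with a saline spore suspension made from a loopful of each strain. Plates were dried for 1 h at incubator temperature. Test solutions in DMSO went into punched wells, with a DMSO control. Incubation was at 37 °C for 3–4 days. Zone of inhibition and MIC were read against ciclopiroxolamine as standard.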

Escherichia coli [4] = experiment: Antibacterial activity against Escherichia coli ATCC 25922 at 10 ug/ml; conditions: read-out: IZ; method in brief: as §1
Klebsiella pneumoniae [5] = experiment: Antibacterial activity against Klebsiella pneumoniae at 10 ug/ml; conditions: read-out: IZ; method in brief: as §1
Aspergillus flavus [6] = experiment: Antifungal activity against Aspergillus flavus NCIM 524 by dilution method; method in brief: as §2
Talaromyces marneffei [7] = experiment: Antifungal activity against Penicillium marneffei at 10 ug/ml; conditions: read-out: IZ; method in brief: as §2
Aspergillus fumigatus [8] = experiment: Antifungal activity against Aspergillus fumigatus NCIM 902 by dilution method; method in brief: as §2
Pseudomonas aeruginosa [9] = experiment: Antibacterial activity against Pseudomonas aeruginosa ATCC 27853 at 10 ug/ml; conditions: read-out: IZ; method in brief: as §1
Klebsiella pneumoniae [10] = experiment: Antibacterial activity against Klebsiella pneumoniae; method in brief: as §1
Aspergillus flavus [11] = experiment: Antifungal activity against Aspergillus flavus NCIM 524 at 10 ug/ml; conditions: read-out: IZ; method in brief: as §2
Staphylococcus aureus [12] = experiment: Antibacterial activity against Staphylococcus aureus ATCC 25923 at 10 ug/ml by disk diffusion method; conditions: read-out: IZ; method in brief: as §1
Candida albicans [13] = experiment: Antifungal activity against Candida albicans NCIM 3100 by dilution method; method in brief: as §2
Pseudomonas aeruginosa [14] = experiment: Antibacterial activity against Pseudomonas aeruginosa ATCC 27853; method in brief: as §1
Talaromyces marneffei [15] = experiment: Antifungal activity against Penicillium marneffei by dilution method; method in brief: as §2
Candida albicans [16] = experiment: Antifungal activity against Candida albicans NCIM 3100 at 10 ug/ml; conditions: read-out: IZ; method in brief: as §2

MIC (Escherichia coli [1])	MIC (Staphylococcus aureus [2])	MIC (Aspergillus flavus [6])	MIC (Aspergillus fumigatus [8])	MIC (Klebsiella pneumoniae [10])	MIC (Candida albicans [13])	MIC (Pseudomonas aeruginosa [14])	MIC (Talaromyces marneffei [15])	Compound	zone of inhibition at 10 µg/mL (Aspergillus fumigatus [3])	zone of inhibition at 10 µg/mL (Escherichia coli [4])	zone of inhibition at 10 µg/mL (Klebsiella pneumoniae [5])	zone of inhibition at 10 µg/mL (Talaromyces marneffei [7])	zone of inhibition at 10 µg/mL (Pseudomonas aeruginosa [9])	zone of inhibition at 10 µg/mL (Aspergillus flavus [11])	zone of inhibition at 10 µg/mL (Staphylococcus aureus [12])	zone of inhibition at 10 µg/mL (Candida albicans [16])
25 µg/mL (≈ 44.6 µM)	12.5 µg/mL (≈ 22.3 µM)	12.5 µg/mL (≈ 22.3 µM)	12.5 µg/mL (≈ 22.3 µM)	12.5 µg/mL (≈ 22.3 µM)	6 µg/mL (≈ 10.7 µM)	12.5 µg/mL (≈ 22.3 µM)	6 µg/mL (≈ 10.7 µM)	CCOC(=O)C1=C(C)N=c2s/c(=C\c3ccc(F)c(Oc4ccccc4)c3)c(=O)n2C1c1ccc(SC)cc1 (configuration not stated)	12 mm	10 mm	12 mm	19 mm	12 mm	18 mm	19 mm	20 mm
25 µg/mL (≈ 44.5 µM)	25 µg/mL (≈ 44.5 µM)	25 µg/mL (≈ 44.5 µM)	12.5 µg/mL (≈ 22.3 µM)	12.5 µg/mL (≈ 22.3 µM)	12.5 µg/mL (≈ 22.3 µM)	12.5 µg/mL (≈ 22.3 µM)	12.5 µg/mL (≈ 22.3 µM)	CCOC(=O)C1=C(C)N=c2s/c(=C\c3ccc(-c4ccc([N+](=O)[O-])cc4)o3)c(=O)n2C1c1ccc(SC)cc1 (configuration not stated)	17 mm	12 mm	11 mm	11 mm	13 mm	12 mm	10 mm	12 mm
25 µg/mL (≈ 45.4 µM)	25 µg/mL (≈ 45.4 µM)	12.5 µg/mL (≈ 22.7 µM)	12.5 µg/mL (≈ 22.7 µM)	12.5 µg/mL (≈ 22.7 µM)	6 µg/mL (≈ 10.9 µM)	12.5 µg/mL (≈ 22.7 µM)	12.5 µg/mL (≈ 22.7 µM)	CCOC(=O)C1=C(C)N=c2s/c(=C\c3ccc(-c4ccc(Cl)cc4)o3)c(=O)n2C1c1ccc(SC)cc1 (configuration not stated)	10 mm	10 mm	12 mm	11 mm	10 mm	17 mm	12 mm	19 mm
12.5 µg/mL (≈ 26.7 µM)	12.5 µg/mL (≈ 26.7 µM)	12.5 µg/mL (≈ 26.7 µM)	6 µg/mL (≈ 12.8 µM)	6 µg/mL (≈ 12.8 µM)	6 µg/mL (≈ 12.8 µM)	12.5 µg/mL (≈ 26.7 µM)	6 µg/mL (≈ 12.8 µM)	CCOC(=O)C1=C(C)N=c2s/c(=C\c3ccc(F)cc3)c(=O)n2C1c1ccc(SC)cc1 (configuration not stated)	20 mm	17 mm	20 mm	20 mm	10 mm	18 mm	18 mm	19 mm
25 µg/mL (≈ 53.6 µM)	25 µg/mL (≈ 53.6 µM)	25 µg/mL (≈ 53.6 µM)	12.5 µg/mL (≈ 26.8 µM)	12.5 µg/mL (≈ 26.8 µM)	12.5 µg/mL (≈ 26.8 µM)	12.5 µg/mL (≈ 26.8 µM)	12.5 µg/mL (≈ 26.8 µM)	CCOC(=O)C1=C(C)N=c2s/c(=C\c3ccc(O)cc3)c(=O)n2C1c1ccc(SC)cc1 (configuration not stated)	10 mm	12 mm	12 mm	12 mm	15 mm	10 mm	12 mm	10 mm
25 µg/mL (≈ 50.5 µM)	25 µg/mL (≈ 50.5 µM)	25 µg/mL (≈ 50.5 µM)	12.5 µg/mL (≈ 25.3 µM)	12.5 µg/mL (≈ 25.3 µM)	12.5 µg/mL (≈ 25.3 µM)	12.5 µg/mL (≈ 25.3 µM)	12.5 µg/mL (≈ 25.3 µM)	CCOC(=O)C1=C(C)N=c2s/c(=C\c3ccc4c(c3)OCO4)c(=O)n2C1c1ccc(SC)cc1 (configuration not stated)	12 mm	10 mm	10 mm	10 mm	10 mm	12 mm	10 mm	11 mm
25 µg/mL (≈ 52 µM)	25 µg/mL (≈ 52 µM)	12.5 µg/mL (≈ 26 µM)	6 µg/mL (≈ 12.5 µM)	6 µg/mL (≈ 12.5 µM)	6 µg/mL (≈ 12.5 µM)	6 µg/mL (≈ 12.5 µM)	12.5 µg/mL (≈ 26 µM)	CCOC(=O)C1=C(C)N=c2s/c(=C\c3ccc(OC)cc3)c(=O)n2C1c1ccc(SC)cc1 (configuration not stated)	21 mm	10 mm	21 mm	12 mm	24 mm	17 mm	12 mm	20 mm
